Ten molecules from ChEMBL document CHEMBL1132237, “Fluorination of 3-(3-(piperidin-1-yl)propyl)indoles and 3-(3-(piperazin-1-yl)propyl)indoles gives selective human 5-HT1D receptor ligands with improved pharmacokinetic profiles” (J Med Chem, 1999) can be followed below.

In series [1] the target is T1, 5-hydroxytryptamine receptor 1B (Homo sapiens, UniProt P28222). The series can be described thus: Agonist-induced [35S]GTP-gamma-S, binding in CHO cells stably transfected with human 5-hydroxytryptamine 1B receptor. It counts as functional, cell-based. The method in brief: (§1)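 [35S]GTPγS binding stimulated by agonist, measured in CHO cells stably transfected with the human 5-HT1D or 5-HT1B receptor. EC50 values are the logarithmic mean of 2–3 independent determinations. Maximum variance of individual log(EC50) values from the mean was 4%.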

In series [2] the target is T1, 5-hydroxytryptamine receptor 1B. The series is described as follows: Efficacy was evaluated relative to human 5-HT1B receptor using [35S]GTP-gamma-S, as radioligand. The series is classed as functional.
For series [3] the target is unchanged. The series is described as follows: Displacement of specific [3H]5-HT binding to cloned human 5-hydroxytryptamine 1B receptor expressed in CHO cells. It counts as cell-based. The method in brief: (§2)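 Radioligand binding to human 5-HT1D and 5-HT1B receptors stably expressed in CHO cells. Radioligand was used at approximately its KD for each receptor. IC50 values are the logarithmic mean of 2–5 independent determinations, each run in duplicate. Maximum variance from the mean of log(IC50) was 4%. Selectivity is IC50(1B)/IC50(1D).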

For series [4], the target named is T2, 5-hydroxytryptamine receptor 1D (Homo sapiens, UniProt P28221). The series can be described thus: Displacement of specific [3H]5-HT binding to cloned human 5-hydroxytryptamine 1D receptor expressed in CHO cells. It counts as cell-based. In outline:
as §2

The target of series [5] is Serotonin 1 receptors; 5-HT1B & 5-HT1D (Homo sapiens) (UniProt P28222+P28221). The series can be described thus: Selectivity towards 5-HT1D and to that of 5-HT1B in CHO cells. It counts as cell-based. The method in brief: as §2
Series [6] can be described thus: pKa value by potentiometric. It counts as physicochemical. The method in brief: (§3)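 Potentiometric titration in MeOH–H2O cosolvent with ionic strength set by 0.15 M KCl. Three titrations at different water/cosolvent ratios gave psKa values. Aqueous pKa was obtained by Yasuda–Shedlovsky extrapolation to 100% water, plotting psKa + log[H2O] against 1/ε.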
Series [7] has as its system Rattus norvegicus. The series is described as follows: Oral absorption study in rat plasma obtained from hepatic portal vein after 2 hours of administration of 3 mg/kg orally. The series is classed as functional, organism-based. Also noted: dose 3 mg/kg. The method in brief:
(§4)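 Male Sprague–Dawley rats, fasted overnight and with no surgery, received 3 mg/kg orally as a 0.6 mg/mL solution in PEG 400:5 mM HCl (25:75 v/v). Terminal blood was taken from the heart and hepatic portal vein under isoflurane at 0.5 and 2 h, three rats per time point. Plasma drug was measured by electrospray mass spectrometry. Values are mean ± SEM.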

Series [8] has as its system Rattus norvegicus. The series is described as follows: Oral absorption study in rat plasma obtained from cardiac blood samples after 0.5 hours of administration of 3 mg/kg orally. The series is classed as functional, organism-based. Also noted: dose 3 mg/kg. In outline:
as §4

Series [9] concerns Rattus norvegicus. The series is described as follows: Oral absorption study in rat plasma obtained from cardiac blood samples after 2 hours of administration of 3 mg/kg orally. The series is classed as functional, organism-based. Also noted: dose 3 mg/kg. The method in brief: as §4
Series [10] deals with Rattus norvegicus. The series is described as follows: Oral absorption study in rat plasma obtained from hepatic portal vein after 0.5 hours of administration of 3 mg/kg orally. The series is classed as functional, organism-based. Also on record: dose 3 mg/kg. The method in brief: as §4
The nature of series [11]: The compound was evaluated for the pKa units relative to N-methyl-piperazine. It counts as physicochemical.
The nature of series [12]: Relative protonation energy of the compound.
Series [13] can be described thus: The compound was evaluated for the pKa units relative to N-methyl-piperazine. It counts as physicochemical.
The target in series [14] is T2, 5-hydroxytryptamine receptor 1D. The series can be described thus: Agonist-induced [35S]GTP-gamma-S, binding in CHO cells stably transfected with human 5-hydroxytryptamine 1D receptor. The series is classed as functional, cell-based. In outline:
as §1

For series [15], the target named is T1, 5-hydroxytryptamine receptor 1B. The series can be described thus: Efficacy of compound was evaluated relative to human 5-hydroxytryptamine 1B receptor using [35S]GTP-gamma-S, as radioligand. The series is classed as functional.
Series [16] can be described thus: Rate of clearance in rat was determined. The series is classed as ADME, organism-based. The settings on record: plasma, read-out: Clp. In outline:
(§5)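 Male Sprague–Dawley rats (~300 g) were fasted overnight and tail-artery cannulated under isoflurane, then allowed to recover for at least 30 min. Each received 3 mg/kg by tail-vein bolus (3 mg/mL in PEG 300:5 mM HCl 25:75) or by gavage (0.6 mg/mL in PEG 400:5 mM HCl 25:75), three rats per route. Serial blood was sampled up to 6 h. Plasma was analysed by solid-phase extraction and reverse-phase HPLC with fluorescence detection (ex 235, em 370 nm) against spiked-plasma calibration curves.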

Series [17] in a line: Oral bioavailability in rat. It counts as ADME, organism-based. The settings on record: in vivo. In outline:
as §5

The nature of series [18]: pKa value was determined. The series is classed as physicochemical. The method in brief:
as §3

The target in series [19] is T2, 5-hydroxytryptamine receptor 1D. The series is described as follows: Efficacy was evaluated relative to human 5-hydroxytryptamine 1D receptor using [35S]GTP-gamma-S, as radioligand. The series is classed as functional.
Series [20] is described as follows: Cmax in rat. The settings on record: in vivo. It counts as ADME, organism-based. In outline:
as §5

The nature of series [21]: pKa value by potentiometric method. The series is classed as physicochemical. In outline: as §3

The structures appear in SMILES notation. Where “and” joins values, the source holds several entries; their conditions need not be identical. Equal entries are not always repeated.

T1 sequence (P28222 whole entry): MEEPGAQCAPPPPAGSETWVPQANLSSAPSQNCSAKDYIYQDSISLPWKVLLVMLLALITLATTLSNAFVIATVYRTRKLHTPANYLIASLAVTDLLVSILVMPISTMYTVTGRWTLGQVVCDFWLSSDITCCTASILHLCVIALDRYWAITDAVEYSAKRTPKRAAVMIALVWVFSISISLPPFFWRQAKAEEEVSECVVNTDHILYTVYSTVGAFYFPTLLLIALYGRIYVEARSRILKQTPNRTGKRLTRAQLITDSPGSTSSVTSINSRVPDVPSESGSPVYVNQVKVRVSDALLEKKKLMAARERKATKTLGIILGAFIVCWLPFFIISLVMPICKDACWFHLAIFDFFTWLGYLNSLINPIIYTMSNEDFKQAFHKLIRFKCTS
T2 sequence (P28221 whole entry): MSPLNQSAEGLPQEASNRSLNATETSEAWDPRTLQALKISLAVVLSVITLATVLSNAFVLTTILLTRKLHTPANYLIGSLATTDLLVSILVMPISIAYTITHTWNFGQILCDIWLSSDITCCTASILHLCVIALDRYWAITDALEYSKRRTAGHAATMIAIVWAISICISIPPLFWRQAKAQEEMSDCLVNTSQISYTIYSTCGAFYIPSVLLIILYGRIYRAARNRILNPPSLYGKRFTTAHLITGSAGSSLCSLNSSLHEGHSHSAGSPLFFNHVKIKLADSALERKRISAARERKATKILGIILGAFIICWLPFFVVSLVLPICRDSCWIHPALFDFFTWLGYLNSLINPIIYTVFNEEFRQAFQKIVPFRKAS

`c1ccc(CC2CCN(CCCc3c[nH]c4ccc(-n5cnnc5)cc34)CC2)cc1`: it took 120 nM to reach a half-maximal effect in series [1] (EC50). Further, in series [2], the Efficacy turned out to be 62%. Besides, the values for the IC50 in series [3] and in series [4] were 19 nM and 0.3 nM, respectively. The Selectivity in series [5] came out at 63. The pKa in series [6] stood at 9.7. Moreover, the Plasma concentration with Rattus norvegicus [7] is 33 ng/mL; with Rattus norvegicus [8] it was less than 2 ng/mL; with Rattus norvegicus [9] it was less than 2 ng/mL; in the series with Rattus norvegicus [10] it was 25 ng/mL.
Molecule `c1ccc(CN2CCN(CCCc3c[nH]c4ccc(-n5cnnc5)cc34)CC2)cc1` displayed an IC50 in series [4] of 0.14 nM. For the same molecule, the Selectivity in series [5] was 79. This molecule gave a pKa in series [6] of 8.2. Moreover, the Plasma concentration turned out to be 42 ng/mL in the series with Rattus norvegicus [8] and 168 ng/mL in the series on Rattus norvegicus [10].
On to `CN1CCCC(F)C1` (configuration not stated), for which the “delta pKa” value in series [11] is given as -1.83; in [13] it was -3.24. In addition, the RPE in [12] is 4.42 and 2.5.
Consider `CN(Cc1ccccc1)C1CCN(CCCc2c[nH]c3ccc(-n4cnnc4)cc23)CC1`, for which the EC50 in series [1] came to 1400 nM; in series [14], 1.5 nM. The Efficacy in series [2] worked out at 77%. Further, the results for the IC50 in [3] and in [4] were 140 nM and 2.1 nM, respectively. The Selectivity in series [5] was found to be 67. In [6], the pKa turned out to be 9.3. Besides, the Plasma concentration was 66 ng/mL with Rattus norvegicus [7], less than 1 ng/mL with Rattus norvegicus [8], 5 ng/mL with Rattus norvegicus [9] and 4 ng/mL with Rattus norvegicus [10].
As for `Fc1cccc(CCN2CCN(CCCc3c[nH]c4ccc(-n5cnnc5)cc34)CC2)c1`, the EC50 in [1] was 430 nM. This molecule also gave an Efficacy in series [15] of 71%. The Selectivity in [5] turned out to be 140. The clearance in series [16] turned out to be 84 mL/min/kg. Further, the bioavailability in series [17] was determined as 27%. For the same molecule, the pKa in [18] was found to be 8.3.
On to `FC(F)(Cc1c[nH]c2ccc(-n3cnnc3)cc12)CN1CCC(OCc2ccccc2)CC1`, for which the EC50 worked out at 10000 nM in series [1] and 34 nM in series [14]. In addition, the figures for the Efficacy in [2] and in series [19] were 78% and 100%, respectively. The IC50 in series [3] stood at 1000 nM; in [4], 8.5 nM. The molecule also had a Selectivity in series [5] of 118. Besides, the clearance in [16] amounted to 43 mL/min/kg. The molecule also came in with a Cmax in [20] of 157 ng/mL. In series [17], the bioavailability worked out at 11%. For the same molecule, the pKa in series [21] amounted to 5.9.
On to `Fc1cccc(CCN2CCN(CC(F)(F)Cc3c[nH]c4ccc(-n5cnnc5)cc34)CC2)c1`, for which the IC50 in series [3] stood at 1600 nM; in series [4] it was 15 nM. Moreover, the Selectivity in series [5] amounted to 107. In addition, the EC50 in series [14] was determined as 35 nM. Also, the Efficacy in [19] amounted to 78%. Besides, in [16], the clearance is 67 mL/min/kg. Also, the Plasma concentration in the series with Rattus norvegicus [7] was 61 ng/mL; in the series on Rattus norvegicus [8], less than 4 ng/mL; in the series with Rattus norvegicus [9], less than 4 ng/mL; in the series on Rattus norvegicus [10], 503 ng/mL.
Take `CN1CCCCC1` [N-METHYLPIPERIDINE]: in series [11], the “delta pKa” value is listed as 0. Besides, the RPE in series [12] was found to be 0.
On to `FC1(Cc2ccccc2C(F)(F)F)CCN(CCCc2c[nH]c3ccc(-n4cnnc4)cc23)CC1`, for which the EC50 came out at 290 nM in series [1] and 0.2 nM in series [14]. Further, the Efficacy was found to be 91% in series [2] and 61% in series [19]. The IC50 in series [3] was determined as 14 nM; in series [4] it was 0.3 nM. In addition, the Selectivity in [5] is 47.
As to `FC(Cc1c[nH]c2ccc(-n3cnnc3)cc12)CN1CCC(Cc2ccccc2)CC1` (configuration not stated), the EC50 was found to be 450 nM in series [1] and 0.9 nM in series [14]. Further, the Efficacy in [2] was determined as 77%. For the same molecule, the IC50 amounted to 62 nM in series [3] and 0.9 nM in [4]. The Selectivity in series [5] was determined as 69. The same molecule came in with a bioavailability in [17] of 14%. The molecule further returned a pKa in series [21] of 8.7. Moreover, the Plasma concentration in the series on Rattus norvegicus [7] turned out to be 258 ng/mL; in the series on Rattus norvegicus [8], 196 ng/mL; in the series with Rattus norvegicus [9], 46 ng/mL; with Rattus norvegicus [10], 781 ng/mL.
